Results as given in ChEMBL document CHEMBL2057141, “Imidazolopiperazines: lead optimization of the second-generation antimalarial agents” (J Med Chem, 2012).

Key:
Plasmodium falciparum [1] = test: Antimalarial activity against Plasmodium falciparum 3D7 after 72 hrs by SYBR green fluorescence assay; type: functional, organism-based; conditions: 3D7, 72 h
In short: (§1)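 P. falciparum grown in O+ erythrocytes, screened in medium without human serum plus 0.5% Albumax II. Twelve-point half-log dilutions up to 10 μM final. 0.3% parasitemia, 2.5% hematocrit; 72 h at 37 °C under low-oxygen gas. Lysis buffer with SYBR Green added, 24 h at 25 °C, fluorescence read at 485/530 nm.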

Plasmodium falciparum [2] = test: Antimalarial activity against Plasmodium falciparum W2 after 72 hrs by SYBR green fluorescence assay; type: functional, organism-based; conditions: W2, 72 h; in short: as §1
[3] = target: Voltage-gated inwardly rectifying potassium channel KCNH2 (Homo sapiens, UniProt Q12809); test: Inhibition of human ERG channel expressed in CHO cells by patch clamp assay; type: cell-based
[4] = Permeability of the compound by PAMPA; type: ADME
In short: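 PAMPA in 96-well filter plates. Permeated compound quantified by UV absorbance at 260–290 nm. Reported as percentage absorbed.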

[5] = Apparent permeability across apical to basolateral side in human Caco2 cells by LC/MS analysis; type: ADME, cell-based; conditions: Caco-2
In short: (§2)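 Caco-2 monolayers in 96-well format. Compound measured in apical and basolateral chambers by LC/MS, giving Papp in the A–B and B–A directions. Values reported in cm/s × 10⁶.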

[6] = Apparent permeability across basolateral to apical side in human Caco2 cells by LC/MS analysis; type: ADME, cell-based; conditions: Caco-2; in short: as §2
[7] = Volume of distribution in Balb/c mouse at 5 mg/kg, iv; type: ADME, organism-based; design: dose 5 mg/kg, route intravenous; conditions: in vivo
In short: (§3)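 Male Balb/c mice (n = 3 per group). Compound as a 2.5 mg/mL solution in PEG300/D5W 3:1, filtered. Given by lateral tail vein at 5 mg/kg (2 mL/kg) or orally at 20 mg/kg (8 mL/kg). Six serial 50 μL retro-orbital blood samples to 24 h, heparinized plasma. Plasma extracted with acetonitrile:methanol 3:1 with internal standard, LC-MS/MS. Noncompartmental analysis; F = AUCpo×dose_iv/AUCiv×dose_po.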

[8] = Clearance in Balb/c mouse plasma at 5 mg/kg, iv; type: ADME, organism-based; design: dose 5 mg/kg, route intravenous; in short: as §3
[9] = Half life in Balb/c mouse at 5 mg/kg, iv; type: ADME, organism-based; design: dose 5 mg/kg, route intravenous; conditions: in vivo; in short: as §3
Mus musculus [10] = test: AUC (0 to 24 hrs) in Balb/c mouse at 5 mg/kg, iv; type: ADME, organism-based, Plasma; design: time < 24 hr, dose 5 mg/kg, route intravenous; conditions: in vivo; in short: as §3
[11] = Cmax in Balb/c mouse at 20 mg/kg, po; type: ADME, organism-based; design: dose 20 mg/kg, route oral; conditions: in vivo; in short: as §3
[12] = Tmax in Balb/c mouse at 20 mg/kg, po; type: ADME, organism-based; design: dose 20 mg/kg, route oral; conditions: in vivo; in short: as §3
[13] = Half life in Balb/c mouse at 20 mg/kg, po; type: ADME, organism-based; design: dose 20 mg/kg, route oral; conditions: in vivo; in short: as §3
Mus musculus [14] = test: AUC (0 to 24 hrs) in Balb/c mouse at 20 mg/kg, po; type: ADME, organism-based, Plasma; design: time < 24 hr, dose 20 mg/kg, route oral; conditions: in vivo; in short: as §3
Mus musculus [15] = test: Oral bioavailability in Balb/c mouse at 20 mg/kg; type: ADME, organism-based; conditions: in vivo; in short: as §3
Plasmodium berghei [16] = test: Antimalarial activity against Plasmodium berghei ANKA expressing GFP infected in NMRI mouse assessed as reduction of parasite level in blood at 30 mg/kg, po administered 24 hrs post infection measured after 72 hrs post infection by flow cytometry; type: functional; design: scale not given: the % may be the effect or the level left
In short: (§4)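 Female NMRI mice (20–22 g, n=3) are infected i.v. with 2×10^7 P. berghei GFP ANKA-infected erythrocytes. Oral compound in 75% PEG300/25% D5W is given at 10 mL/kg, once at 24 h or daily at 24/48/72 h post-infection. Parasitemia is read by flow cytometry at 72 h (single dose) or 96 h (triple dose). Activity is % reduction of mean parasitemia versus untreated controls.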

Plasmodium berghei [17] = test: Antimalarial activity against Plasmodium berghei ANKA expressing GFP infected in NMRI mouse assessed as reduction of parasite level in blood at 100 mg/kg, po administered 24 hrs post infection measured after 72 hrs post infection by flow cytometry; type: functional; design: scale not given: the % may be the effect or the level left; in short: as §4
Plasmodium berghei [18] = test: Antimalarial activity against Plasmodium berghei ANKA expressing GFP infected in NMRI mouse assessed as reduction of parasite level in blood at 30 mg/kg, po administered 24 hrs post infection qd for 3 days measured after 96 hrs post infection by flow cytometry; type: functional; design: scale not given: the % may be the effect or the level left; in short: as §4
Plasmodium berghei [19] = test: Antimalarial activity against Plasmodium berghei ANKA expressing GFP infected in po dosed NMRI mouse assessed as reduction of parasite level in blood administered 24 hrs post infection measured after 72 hrs post infection by flow cytometry; type: functional
Plasmodium berghei [20] = test: Antimalarial activity against Plasmodium berghei ANKA expressing GFP infected in NMRI mouse assessed as increase of mouse survival at 30 mg/kg, po administered 24 hrs post infection (reference value: 6 to 7 days); type: functional
Plasmodium berghei [21] = test: Antimalarial activity against Plasmodium berghei ANKA expressing GFP infected in NMRI mouse assessed as increase of mouse survival at 100 mg/kg, po administered 24 hrs post infection (reference value: 6 to 7 days); type: functional
Plasmodium berghei [22] = test: Antimalarial activity against Plasmodium berghei ANKA expressing GFP infected in NMRI mouse assessed as increase of mouse survival at 30 mg/kg, po administered 24 hrs post infection qd for 3 days (reference value: 6 to 7 days); type: functional
[23] = Cmax in Wistar rat at 10 mg/kg, po; type: ADME, organism-based; design: dose 10 mg/kg, route oral; conditions: in vivo
In short: (§5)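 Rat snapshot PK: two Wistar rats dosed orally at 10 mg/kg, formulated at 2.5 mg/mL in 75% PEG300/25% D5W. Blood (100 μL) taken at 0.5, 1, 3 and 5 h post dose. Plasma pooled by sampling time, then analysed by LC-MS/MS.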

Rattus norvegicus = test: Dose normalized AUC (0 to 5 hrs) in Wistar rat at 10 mg/kg, po; type: ADME, organism-based; design: dose 10 mg/kg, route oral; conditions: in vivo; in short: as §5
[24] = Cytotoxicity against human 293T cells; type: cell-based; conditions: HEK-293T cells
[25] = Cytotoxicity against mouse BA/F3 cells; type: cell-based; conditions: baf3
CHO = test: Cytotoxicity against CHO cells; type: cell-based, Cricetulus griseus; conditions: chinese hamster
[26] = Cytotoxicity against human Hep2 cells; type: cell-based; conditions: HEp-2 cells
[27] = Cytotoxicity against human HuH7 cells; type: cell-based; conditions: Huh-7 cells
[28] = Clearance in Wistar rat at 3 mg/kg, iv; type: ADME, organism-based; design: dose 3 mg/kg, route intravenous; conditions: in vivo
In short: (§6)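 Wistar rats, three per route. Dosed IV at 3 mg/kg or orally at 10, 30 or 100 mg/kg; the 100 mg/kg arm used a suspension, others a 2.5 mg/mL filtered 75% PEG300/25% D5W formulation. Six 100 μL blood samples serially per rat within 24 h. LC-MS/MS of plasma, noncompartmental parameters; F is dose-corrected AUCpo/AUCiv.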

[29] = Half life in Wistar rat at 3 mg/kg, iv; type: ADME, organism-based; design: dose 3 mg/kg, route intravenous; conditions: in vivo; in short: as §6
[30] = AUC in Wistar rat at 3 mg/kg, iv; type: ADME, organism-based; design: dose 3 mg/kg, route intravenous; conditions: plasma; in short: as §6
[31] = Cmax in Wistar rat at 30 mg/kg, po; type: ADME, organism-based; design: dose 30 mg/kg, route oral; conditions: in vivo; in short: as §6
[32] = Tmax in Wistar rat at 10 mg/kg, po; type: ADME, organism-based; design: dose 10 mg/kg, route oral; conditions: in vivo
[33] = Tmax in Wistar rat at 30 mg/kg, po; type: ADME, organism-based; design: dose 30 mg/kg, route oral; conditions: in vivo; in short: as §6
[34] = Tmax in Wistar rat at 100 mg/kg, po; type: ADME, organism-based; design: dose 100 mg/kg, route oral; conditions: in vivo; in short: as §6
[35] = Half life in Wistar rat at 10 mg/kg, po; type: ADME, organism-based; design: dose 10 mg/kg, route oral; conditions: in vivo
[36] = Half life in Wistar rat at 30 mg/kg, po; type: ADME, organism-based; design: dose 30 mg/kg, route oral; conditions: in vivo; in short: as §6
[37] = Half life in Wistar rat at 100 mg/kg, po; type: ADME, organism-based; design: dose 100 mg/kg, route oral; conditions: in vivo; in short: as §6
[38] = AUC (all) in Wistar rat at 10 mg/kg, po; type: ADME, organism-based; design: dose 10 mg/kg, route oral; conditions: plasma; in short: as §6
[39] = AUC (all) in Wistar rat at 30 mg/kg, po; type: ADME, organism-based; design: dose 30 mg/kg, route oral; conditions: plasma; in short: as §6
[40] = AUC (all) in Wistar rat at 100 mg/kg, po; type: ADME, organism-based; design: dose 100 mg/kg, route oral; conditions: plasma; in short: as §6
[41] = Oral bioavailability in Wistar rat at 10 mg/kg; type: ADME, organism-based; conditions: in vivo; in short: as §6
[42] = Oral bioavailability in Wistar rat at 30 mg/kg; type: ADME, organism-based; conditions: in vivo; in short: as §6
[43] = Oral bioavailability in Wistar rat at 100 mg/kg; type: ADME, organism-based; conditions: in vivo; in short: as §6

Sequence of Voltage-gated inwardly rectifying potassium channel KCNH2 (Q12809 whole entry): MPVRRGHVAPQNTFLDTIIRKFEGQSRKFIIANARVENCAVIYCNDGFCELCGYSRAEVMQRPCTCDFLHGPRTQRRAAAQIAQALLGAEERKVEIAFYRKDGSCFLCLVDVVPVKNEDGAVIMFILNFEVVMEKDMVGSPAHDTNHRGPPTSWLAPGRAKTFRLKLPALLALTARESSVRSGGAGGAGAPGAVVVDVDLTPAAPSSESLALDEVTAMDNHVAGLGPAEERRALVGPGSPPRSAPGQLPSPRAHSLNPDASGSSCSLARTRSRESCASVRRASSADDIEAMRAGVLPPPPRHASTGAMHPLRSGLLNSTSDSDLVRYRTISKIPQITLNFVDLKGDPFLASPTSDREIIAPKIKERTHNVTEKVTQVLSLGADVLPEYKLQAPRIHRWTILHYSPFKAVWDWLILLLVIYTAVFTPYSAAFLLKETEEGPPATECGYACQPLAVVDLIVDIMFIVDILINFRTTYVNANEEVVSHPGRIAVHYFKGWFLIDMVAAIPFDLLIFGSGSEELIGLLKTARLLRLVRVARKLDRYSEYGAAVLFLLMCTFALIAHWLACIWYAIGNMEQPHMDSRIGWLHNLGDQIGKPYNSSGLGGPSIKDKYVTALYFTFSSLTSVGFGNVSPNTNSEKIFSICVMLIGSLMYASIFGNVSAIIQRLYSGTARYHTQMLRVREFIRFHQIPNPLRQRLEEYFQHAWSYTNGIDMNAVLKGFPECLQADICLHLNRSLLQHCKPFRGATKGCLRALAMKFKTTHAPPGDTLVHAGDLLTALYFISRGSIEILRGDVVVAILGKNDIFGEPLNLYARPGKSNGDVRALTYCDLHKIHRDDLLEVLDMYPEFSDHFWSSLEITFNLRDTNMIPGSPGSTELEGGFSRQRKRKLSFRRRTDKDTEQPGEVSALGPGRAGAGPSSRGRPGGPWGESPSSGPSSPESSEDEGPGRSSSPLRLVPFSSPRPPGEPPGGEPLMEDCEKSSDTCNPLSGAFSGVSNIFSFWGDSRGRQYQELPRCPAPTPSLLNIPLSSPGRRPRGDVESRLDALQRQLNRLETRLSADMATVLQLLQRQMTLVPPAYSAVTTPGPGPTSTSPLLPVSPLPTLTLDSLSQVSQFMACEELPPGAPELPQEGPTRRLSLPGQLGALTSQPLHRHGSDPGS

CC1(C)c2nc(-c3ccc(F)cc3)c(Nc3ccc(F)cc3)n2CCN1C(=O)CN [GANAPLACIDE]
EC50 (Plasmodium falciparum [1]): 0.01 µM | EC50 (Plasmodium falciparum [2]): 0.006 µM | IC50 [3]: 13.4 µM | permeability [4]: 51.8% | Papp A→B [5]: 1.26 ×10⁻⁶ cm/s | Papp B→A [6]: 2.99 ×10⁻⁶ cm/s | Vd [7]: 10.2 L/kg | clearance [8]: 49.2 mL/min/kg | half-life [9]: 2 h | AUC (Mus musculus [10]): 4.119 µM·h | Cmax [11]: 1540 nM | Tmax [12]: 1 h | half-life [13]: 4.35 h | AUC (Mus musculus [14]): 12.155 µM·h | F (Mus musculus [15]): 74% | Activity (Plasmodium berghei [16]): 99.5% | Activity (Plasmodium berghei [17]): 99.4% | Activity (Plasmodium berghei [18]): 99.8% | ED99 (Plasmodium berghei [19]): 2.2 mg/kg | Survival (Plasmodium berghei [20]): 16.3 days | Survival (Plasmodium berghei [21]): 14 days | Survival (Plasmodium berghei [22]): 17.7 days | Cmax ([23]; Wistar): 126 nM | Cmax [23]: 91 nM | AUC/dose (Rattus norvegicus): 1.2 min.ug/ml/(mg/kg) | CC50 [24]: > 12 µM | CC50 [25]: > 12 µM | CC50 (CHO): > 12 µM | CC50 [26]: > 12 µM | CC50 [27]: > 12 µM | clearance [28]: 67.5 mL/min/kg | half-life [29]: 4.6 h | AUC [30]: 1.83 µM·h | Cmax [31]: 580 nM | Tmax [32]: 1.5 h | Tmax [33]: 4.3 h | Tmax [34]: 8 h | half-life [35]: 4.7 h | half-life [36]: 6.3 h | half-life [37]: 8.4 h | AUC [38]: 0.974 µM·h | AUC [39]: 7.34 µM·h | AUC [40]: 34.9 µM·h | bioavailability [41]: 20% | bioavailability [42]: 40% | bioavailability [43]: 57%
